In PubChem BioAssay one finds outcome, activation and potentiation data, which are given here for 30 molecules.

The source made the active and inactive calls.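 The calls were made as follows, unless noted: active = mean duplicate potentiation above the buffer control mean plus 5 SD of buffer wells; inactive = the rest.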

A short description of assay [1]: nonspecific flux increase, KCNQ1-free cells – parental CHO cells, counter-screen for KCNQ1 potentiator project (AID 493006;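 active = duplicate-averaged activation above buffer control mean plus 5 SD of those controls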). Conditions: parental CHO-K1 cells, FluxOR thallium flux, at 10 µM; stronger effect = higher value. The method, boiled down: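 Test system: parental CHO-K1 cells, FluxOR dye-loaded / Probe or stimulus: potassium plus thallium depolarizing stimulus, 5x stock 12.5 mM K2SO4, Tl2SO4 / Timing: overnight 37 °C plating, 90 min dye, 20 min dark compound / Measured by: kinetic thallium-flux fluorescence / Read-out: max-minus-min fluorescence over baseline, percent of buffer-to-R-L3 span / Benchmarks: buffer and R-L3 controls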

Assay [2] has as its target Potassium voltage-gated channel subfamily KQT member 1 (Homo sapiens) (UniProt P51787). In words: enhancement of KCNQ1 channel thallium flux – FluxOR thallium flux, CHO cells, duplicates, confirmation (AID 493007;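 active = potentiation averaged over duplicate wells exceeding buffer-only control mean by more than 3 SD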;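 as to outcome: cells depolarized by a potassium plus thallium sulfate stimulus after compound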;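 as to potentiation: 0% = buffer-only wells and 100% = R-L3 activator control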). The conditions noted are these: KCNQ1 cell line, FluxOR thallium flux fluorescence, at 10 µM; stronger effect = higher value, % of reference activator effect, buffer zero. The method in brief: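 Assay system: CHO cells carrying KCNQ1 | Controls: Buffer and R-L3 controls | Schedule: FluxOR dye loading 90 min, compound exposure 20 min, room temperature | Read-out: Baseline-normalized fluorescence change, percent of buffer-to-R-L3 range | Replicates: Each compound tested in duplicate | Technique: Kinetic thallium influx fluorescence with FluxOR dye, 10 s baseline, 110 s post-stimulus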

Assay [3] deals with Potassium voltage-gated channel subfamily KQT member 2 (Rattus norvegicus) (UniProt O88943). In words: KCNQ2 thallium flux enhancement – KCNQ2-CHO-K1 cells, selectivity assay for KCNQ1 potentiator project (AID 493009).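 Also: assay conditions were tuned for KCNQ1 rather than KCNQ2 modulators; signal is max minus min fluorescence divided by baseline after thallium stimulus.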 Conditions: FluxOR thallium flux fluorescence, at 10 µM; stronger effect = higher value, scaled: buffer 0, activator control 100.
Assay [4] concerns the target Potassium voltage-gated channel subfamily KQT member 1 (Homo sapiens) (UniProt P51787). In words: KCNQ1 activators by electrophysiology – IonWorks patch clamp, KCNQ1-CHO cells, orthogonal assay for KCNQ1 potentiator project, confirmation (AID 493184;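 active = current rise at least 3 SD above the untreated control mean in each of two repeat wells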). The conditions noted are these: automated patch clamp current, at 10 µM; stronger effect = higher value. The method in brief:
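Material: KCNQ1-expressing CHO cells; doses: 10 µM final, single point; probe or stimulus: voltage step from -90 mV holding to +40 mV, 2,000 ms; signal: automated voltage clamp, amphotericin B perforated patch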
(In general: In patch-clamp work, channel activity is measured electrically.)

Potassium voltage-gated channel subfamily KQT member 2 (Rattus norvegicus), sequence (O88943 whole entry, looked up): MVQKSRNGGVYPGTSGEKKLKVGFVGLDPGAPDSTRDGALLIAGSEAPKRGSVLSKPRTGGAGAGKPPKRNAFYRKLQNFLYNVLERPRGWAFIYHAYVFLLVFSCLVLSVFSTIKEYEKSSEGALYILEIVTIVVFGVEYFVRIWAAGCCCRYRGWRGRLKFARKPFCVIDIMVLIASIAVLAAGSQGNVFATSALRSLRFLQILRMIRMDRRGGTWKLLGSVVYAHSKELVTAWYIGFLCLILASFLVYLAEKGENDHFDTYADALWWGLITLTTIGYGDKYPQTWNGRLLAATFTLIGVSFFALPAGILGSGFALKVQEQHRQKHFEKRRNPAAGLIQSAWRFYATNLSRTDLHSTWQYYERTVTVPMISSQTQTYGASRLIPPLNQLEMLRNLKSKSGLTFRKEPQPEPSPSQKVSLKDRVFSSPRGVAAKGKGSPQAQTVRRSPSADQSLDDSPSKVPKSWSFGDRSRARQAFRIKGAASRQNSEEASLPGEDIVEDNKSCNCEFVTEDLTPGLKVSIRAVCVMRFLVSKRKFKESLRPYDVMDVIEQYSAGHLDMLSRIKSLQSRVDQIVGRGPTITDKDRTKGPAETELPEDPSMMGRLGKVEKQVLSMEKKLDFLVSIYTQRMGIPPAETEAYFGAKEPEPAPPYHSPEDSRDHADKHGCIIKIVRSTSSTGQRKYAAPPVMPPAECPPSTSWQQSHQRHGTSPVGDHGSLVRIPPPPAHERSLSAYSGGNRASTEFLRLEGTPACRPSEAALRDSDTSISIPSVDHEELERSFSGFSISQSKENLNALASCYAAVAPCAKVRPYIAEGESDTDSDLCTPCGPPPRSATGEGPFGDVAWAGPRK
Potassium voltage-gated channel subfamily KQT member 1 (Homo sapiens), sequence (P51787 whole entry, looked up): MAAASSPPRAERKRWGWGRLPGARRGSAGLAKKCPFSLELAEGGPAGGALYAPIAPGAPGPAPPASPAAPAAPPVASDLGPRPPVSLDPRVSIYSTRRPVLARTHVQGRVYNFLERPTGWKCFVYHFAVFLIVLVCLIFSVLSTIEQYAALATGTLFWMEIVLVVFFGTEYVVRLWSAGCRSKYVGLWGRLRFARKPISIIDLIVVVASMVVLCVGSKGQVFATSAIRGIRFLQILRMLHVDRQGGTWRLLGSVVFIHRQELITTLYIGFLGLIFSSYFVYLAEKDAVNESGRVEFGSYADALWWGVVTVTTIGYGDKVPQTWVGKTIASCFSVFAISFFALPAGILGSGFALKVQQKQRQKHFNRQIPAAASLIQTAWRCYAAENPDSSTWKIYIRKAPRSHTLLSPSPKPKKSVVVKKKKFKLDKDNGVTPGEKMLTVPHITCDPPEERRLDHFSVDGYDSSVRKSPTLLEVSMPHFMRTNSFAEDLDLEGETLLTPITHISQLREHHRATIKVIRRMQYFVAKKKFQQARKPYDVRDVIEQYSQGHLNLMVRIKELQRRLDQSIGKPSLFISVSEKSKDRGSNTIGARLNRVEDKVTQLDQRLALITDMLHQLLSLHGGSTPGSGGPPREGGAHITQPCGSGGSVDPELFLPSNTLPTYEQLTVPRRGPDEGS

Take `Cn1c(=O)n(CCc2ccccc2)c2ccccc21`: the outcome in assay [1], in assay [2], in assay [3] and in assay [4] was inactive.
In the case of `O=C(Nc1ccccc1Cl)N1CCN(c2ccccn2)CC1`, the result in assay [1], in assay [2], in assay [3] and in assay [4] was inactive.
As to `CCCC(=O)n1nc(-c2ccccc2)nc1N`, the outcome in assay [1], in assay [2], in assay [3] and in assay [4] was inactive.
Turning to `COc1ccc2nc(/N=C/c3c(C)[nH]n(-c4ccc(C)cc4C)c3=O)sc2c1`, the activation in assay [1] is 232% (active). For the same molecule, the potentiation in assay [2] is 113% (active); in assay [3], 306% (active). Moreover, in assay [4], the result was inactive.
On the same counts, the results for `S=c1[nH]c(-c2ccc(Cl)cc2)cs1` are 634% (active), 206% (active), 525% (active) and “inactive”.
On the same counts, the results for `C=CCN(CC=C)C(=S)NC(=O)c1ccc(OC)cc1` are 187% (active), 43.5% (active), 162% (active) and “inactive”.
On the same counts, the results for `COc1ccc(NC(=S)NC(=O)c2csnn2)cc1` are 213% (active), 71% (active), 282% (active) and “inactive”.
As to `COc1ccc(S(=O)(=O)NCCOc2ccccc2)cc1OC`, the result in assay [1], in assay [2], in assay [3] and in assay [4] was inactive.
Regarding `CN(C(=O)CSc1ncnc2sc(-c3ccccc3)cc12)C1CCS(=O)(=O)C1` (stereo not given), in assay [1], the activation is 529% (active). The potentiation in assay [2] was 176% (active); in assay [3], 501% (active). In assay [4], the outcome was inactive.
Turning to `Cc1c(C(=O)NC(=S)NCc2cccnc2)oc2ccccc12`, the result in assay [1], in assay [2], in assay [3] and in assay [4] was inactive.
As to `c1ccc2[nH]c(-c3ccc4c(c3)OCO4)nc2c1`, the result in assay [1], in assay [2], in assay [3] and in assay [4] was inactive.
On to `Oc1ccc(C[C@@H]2CNCCN2CCc2cc(C(F)(F)F)cc(C(F)(F)F)c2)cc1`, for which the result in assay [1], in assay [2], in assay [3] and in assay [4] was inactive.
For the molecule `COc1ccc(CCNC(=O)c2c(C)nc3ccccn23)cc1`, the result in assay [1], in assay [2], in assay [3] and in assay [4] was inactive.
As to `CCc1ccc(NC(=O)C(=O)NNC(=O)c2ccc(OC)cc2)cc1`, the activation in assay [1] was 326% (active). Further, the results for the potentiation in assay [2] and in assay [3] were 149% (active) and 367% (active), respectively. Further, the outcome in assay [4] was inactive.
Turning to `COc1ccc(CN2CCCC(CNC(=O)c3ccc(F)cc3)C2)c(C)c1C` (stereo not given), the outcome in assay [1], in assay [2], in assay [3] and in assay [4] was inactive.
Take `CCOC(=O)CSc1nc2ccccc2n2c(C)nnc12`: the outcome in assay [1], in assay [2], in assay [3] and in assay [4] was inactive.
With `O=C(CSc1ncnc2c1cnn2-c1ccc(F)cc1)NC1CCCC1`, the outcome in assay [1], in assay [2], in assay [3] and in assay [4] was inactive.
Consider `CC1Cc2ccccc2N1C(=S)NC(=O)C1(C)CC1(Cl)Cl` (stereo not given), for which the activation in assay [1] was 236% (active). Further, the potentiation in assay [2] was 72.5% (active); in assay [3] it was 267% (active). In assay [4], the outcome was inactive.
For the molecule `CCOc1ccc(C(C#N)N2CCOCC2)cc1OC` (stereo not given), the result in assay [1], in assay [2], in assay [3] and in assay [4] was inactive.
Regarding `Cc1ccc(NC(=O)CN(C)C(=O)CCOc2ccccc2C)cc1`, the result in assay [1], in assay [2], in assay [3] and in assay [4] was inactive.
On to `CCCCCc1ccc(C(=O)CCCC)c(=S)[nH]1`, for which the activation in assay [1] is 277% (active). The potentiation was 154% (active) in assay [2] and 300% (active) in assay [3]. For the same molecule, the result in assay [4] was inactive.
Consider `N#CCn1c(CCl)nc2ccccc2c1=O`, for which the outcome in assay [1], in assay [2], in assay [3] and in assay [4] was inactive.
Take `CCCCOC(=O)c1ccc(NC(=S)NC(=O)c2c(Cl)cnn2C)cc1`: the outcome in assay [1] and in assay [4] was inactive. In addition, the potentiation in assay [2] is 77.5% (active); in assay [3], 160% (active).
`Fc1ccc(SCCc2ccncc2)cc1`: the result in assay [1], in assay [2], in assay [3] and in assay [4] was inactive.
In the case of `CCN(CC)S(=O)(=O)c1cccc(C(=O)N[C@H](C(=O)NNC(=O)c2ccccc2)C(C)C)c1`, the result in assay [1], in assay [2], in assay [3] and in assay [4] was inactive.
On to `Cc1ccc(NC(=O)C(=O)NNC(=O)c2cccs2)cc1`, for which, in assay [1], the activation is 337% (active). For the same molecule, the potentiation in assay [2] was 88.5% (active); in assay [3] it was 326% (active). The outcome in assay [4] was inactive.
The like results for `CCOC(=O)c1sc2nc(Cc3ccc(Cl)cc3)[nH]c(=S)c2c1C` were, in that order, 302% (active), 144% (active), 362% (active) and “inactive”.
The like results for `CC(C)CN1C(=O)/C(=C/c2cccs2)NC1=S` were, in that order, 392% (active), 180% (active), 450% (active) and “inactive”.
Turning to `O=C(NCc1ccccc1)/C(=C/c1ccccc1)NC(=O)c1ccco1`, the result in assay [1], in assay [2], in assay [3] and in assay [4] was inactive.
Take `CC(Oc1ccc(Br)cc1)c1nc2c3ccccc3nc(=S)n2[nH]1` (stereo not given): the activation in assay [1] was 227% (active). The potentiation is 45.5% (active) in assay [2] and 178% (active) in assay [3]. Moreover, the outcome in assay [4] was inactive.
